Format in all cases: functional
Assay [1] relates to Neisseria gonorrhoeae. In words: Antimicrobial activity against […] Neisseria gonorrhoeae NGON 06-041 expressing beta-lactamase TEM-1, MLST type ST-1588 and MAST type ST-4012 by agar dilution method.
Assay [2] has as its system Neisseria gonorrhoeae. Briefly: Antimicrobial activity against […] Neisseria gonorrhoeae NGON 08-046 expressing beta-lactamase TEM-1, MLST type ST-1584 and MAST type ST-1478 by agar dilution method. In general terms: Agar dilution tests growth on a series of plates holding different concentrations.
In assay [3] the test system is Neisseria gonorrhoeae. In words: Antimicrobial activity against […] Neisseria gonorrhoeae NGON 08-041 expressing beta-lactamase TEM-1, MLST type ST-1584 and MAST type ST-1478 by agar dilution method. The method, boiled down: (§1)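 Clinical PPNG isolates from one Tokyo hospital, collected 2000–2008 and flagged as penicillinase producers by nitrocefin test. MICs of penicillin, cefixime and ceftriaxone were determined by agar dilution per an earlier method. Isolates were typed by MLST and MAST. The bla gene was PCR-amplified (annealing at 60°C, 30 cycles) and sequenced to assign the TEM allele.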

In assay [4] the test system is Neisseria gonorrhoeae. Briefly: Antimicrobial activity against […] Neisseria gonorrhoeae NGON 00-002 expressing beta-lactamase TEM-1, MLST type ST-1590 and MAST type ST-270 by agar dilution method. The method, boiled down: as §1
Assay [5] concerns Neisseria gonorrhoeae. In words: Antimicrobial activity against […] Neisseria gonorrhoeae NGON 08-044 expressing beta-lactamase TEM-1, MLST type ST-7823 and MAST type ST-1288 by agar dilution method. The method, boiled down:
as §1

Assay [6] concerns Neisseria gonorrhoeae. Briefly: Antimicrobial activity against […] Neisseria gonorrhoeae NGON 08-043 expressing beta-lactamase TEM-1, MLST type ST-7823 and MAST type ST-1288 by agar dilution method. The method, boiled down: as §1
Assay [7] has as its system Neisseria gonorrhoeae. Briefly: Antimicrobial activity against […] Neisseria gonorrhoeae NGON 08-003 expressing beta-lactamase TEM-135, MLST type ST-7823 and MAST type ST-4013 by agar dilution method. The method, boiled down: as §1
Assay [8] relates to Neisseria gonorrhoeae. Briefly: Antimicrobial activity against […] Neisseria gonorrhoeae NGON 05-042 expressing beta-lactamase TEM-1, MLST type ST-1588 and MAST type ST-4012 by agar dilution method.
Assay [9] relates to Neisseria gonorrhoeae. In words: Antimicrobial activity against […] Neisseria gonorrhoeae NGON 04-025 expressing beta-lactamase TEM-135, MLST type ST-1597 and MAST type ST-1549 by agar dilution method.
The test system of assay [10] is Neisseria gonorrhoeae. Briefly: Antimicrobial activity against […] Neisseria gonorrhoeae NGON 00-027 expressing beta-lactamase TEM-1, MLST type ST-1921 and MAST type ST-1817 by agar dilution method. The method in brief: as §1

Each structure is given as a SMILES string. ≈ marks a conversion by molar mass, not a printed value.

Consider `CC1(C)S[C@@H]2[C@H](NC(=O)Cc3ccccc3)C(=O)N2[C@H]1C(=O)O` [PENICILLIN G], for which the MIC (in general, the lowest concentration found to suppress growth) was 32 µg/mL (≈ 95.7 µM) in the assay with Neisseria gonorrhoeae [1]; 64 µg/mL (≈ 191 µM) in the assay with Neisseria gonorrhoeae [2]; 64 µg/mL (≈ 191 µM) with Neisseria gonorrhoeae [3]; 16 µg/mL (≈ 47.8 µM) in the assay on Neisseria gonorrhoeae [4]; > 64 µg/mL against Neisseria gonorrhoeae [5]; > 64 µg/mL with Neisseria gonorrhoeae [6]. The MIC was > 64 µg/mL in the assay on Neisseria gonorrhoeae [7], 64 µg/mL (≈ 191 µM) in the assay on Neisseria gonorrhoeae [8], > 64 µg/mL against Neisseria gonorrhoeae [9] and > 64 µg/mL with Neisseria gonorrhoeae [10].
Turning to `C=CC1=C(C(=O)O)N2C(=O)[C@@H](NC(=O)/C(=N\OCC(=O)O)c3csc(N)n3)[C@H]2SC1` [CEFIXIME], the MIC against Neisseria gonorrhoeae [1] stood at 0.25 µg/mL (≈ 0.551 µM); against Neisseria gonorrhoeae [2], 0.25 µg/mL (≈ 0.551 µM); in the assay on Neisseria gonorrhoeae [3], 0.008 µg/mL (≈ 0.0176 µM); in the assay with Neisseria gonorrhoeae [4], 0.032 µg/mL (≈ 0.0706 µM); against Neisseria gonorrhoeae [5], 0.064 µg/mL (≈ 0.141 µM); against Neisseria gonorrhoeae [6] it was 0.064 µg/mL (≈ 0.141 µM). For the same molecule, the MIC with Neisseria gonorrhoeae [7] was determined as 0.032 µg/mL (≈ 0.0706 µM); in the assay with Neisseria gonorrhoeae [8], 0.25 µg/mL (≈ 0.551 µM); in the assay on Neisseria gonorrhoeae [9], 0.004 µg/mL (≈ 0.00882 µM); against Neisseria gonorrhoeae [10], 0.008 µg/mL (≈ 0.0176 µM).
Regarding `CO/N=C(\C(=O)N[C@@H]1C(=O)N2C(C(=O)O)=C(CSc3nc(=O)c(O)nn3C)CS[C@H]12)c1csc(N)n1` [CEFTRIAXONE], the MIC came to 0.032 µg/mL (≈ 0.0577 µM) against Neisseria gonorrhoeae [1]; 0.032 µg/mL (≈ 0.0577 µM) against Neisseria gonorrhoeae [2]; 0.004 µg/mL (≈ 0.00721 µM) against Neisseria gonorrhoeae [3]; 0.016 µg/mL (≈ 0.0289 µM) in the assay on Neisseria gonorrhoeae [4]; 0.064 µg/mL (≈ 0.115 µM) in the assay with Neisseria gonorrhoeae [5]; 0.064 µg/mL (≈ 0.115 µM) against Neisseria gonorrhoeae [6]. For the same molecule, the MIC in the assay on Neisseria gonorrhoeae [7] was 0.032 µg/mL (≈ 0.0577 µM); against Neisseria gonorrhoeae [8], 0.064 µg/mL (≈ 0.115 µM); in the assay on Neisseria gonorrhoeae [9], ≤ 0.004 µg/mL; with Neisseria gonorrhoeae [10] it was 0.008 µg/mL (≈ 0.0144 µM).

For the origin of these results see ChEMBL document CHEMBL1275604, “Identification of TEM-135 beta-lactamase in penicillinase-producing Neisseria gonorrhoeae strains in Japan” (2010).
